Bioassay records from PubChem BioAssay.
Sampled rows, rich in hits. Any-hit rate of the full collection: about 2.1%.
Shn3 3UTR inh = reduces Shn3 3'UTR luciferase signal in osteoblasts; Clone20 osteoblast Shn3 3'UTR firefly luciferase, 24 h; inhibition, % at 12.5 µM; 360,000 compounds, 0.52% hits; AID 588674;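 active = mean inhibition of at least 75% with every replicate also reaching 75%; inconclusive = mean inhibition at least 75% but some replicate below; inactive = mean inhibition below 75%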;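 also: 0% = median of neutral control wells and 100% = pilot-screen positive control compound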
LMP1 NFkB inh = inhibitors of Epstein-Barr LMP1-induced NF-kappaB reporter | LMP1-induced NF-kappaB luciferase reporter cells, luminescence | 350,000 compounds, 0.69% hits | inhibition, % at 12.5 µM; in the data active = inhibition above about 41%; inconclusive = no clear call, values can overlap the other calls;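 also: 0% = neutral control wells and 100% = reference inhibitor control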
PAX8 reporter = PAX8 transcriptional activity inhibition; RMG-I TPO-luciferase reporter, SteadyGlo, 24 h; inhibition, % at 12.6 µM; 360,000 compounds, 1.2% hits;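 active = mean replicate inhibition at least 60% with every replicate also reaching 60%; inconclusive = only one of the two criteria is met; inactive = mean below 60% and not all replicates reaching 60%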;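 also: luciferase light reporting Pax8 driven TPO promoter activity; plate controls were median of neutral control wells for no effect and mitoxantrone controls for full effect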
aSyn UTR inh = MLPCN primary screen, SNCA 5' untranslated region | alpha-synuclein 5'UTR reporter, inhibitor activity | inhibition, % (tested at 7.5 µM) | 300,000 compounds, 0.82% hits | AID 1813; in the data active = inhibition above about 60%; inconclusive = no clear call, values can overlap the other calls;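 also: H4 neuroglioblastoma cells stably carrying SNCA 5'UTR luciferase fusion; 0% = DMSO wells and 100% = positive control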
FN deposit inh = fibronectin deposition inhibition | AH1F fibroblasts, Alexa488-fibronectin deposition fluorescence, overnight | AID 743247 | inhibition, % at 12.6 µM | 350,000 compounds, 0.086% hits;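 active = mean inhibition across replicates of 30% or more, regardless of how many single replicates reach that level; inconclusive = mean under 30% yet at least half of replicates reach 30%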;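 also: positive control wells lacked labelled fibronectin entirely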
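Material: AH1F fibroblast monolayer depositing Alexa488-labelled fibronectin into matrix | Input: 10000 AH1F cells/well | Medium: DMEM plus 2% serum, read in PBS | Reagent: Alexa488-fibronectin, 24 nM final in well | Compound dosing: One dose per compound, pinned | Schedule: 1 h adhesion, overnight exposure | Measured by: Fluorescence at 485 nm excitation, 525 nm emission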
EWS-Fli inh = inhibitors of EWS/Fli oncoprotein transcriptional activity | 350,000 compounds, 0.67% hits | inhibition, % at 12.6 µM | A673 NR0B1-luciferase reporter, viability-normalised;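 active = mean inhibition of at least 50% after viability correction, with every replicate also passing that limit; inconclusive = mean reaches 50% but only one of two replicates passes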;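 also: firefly luciferase signal divided by Alamar Blue viability fluorescence both relative to DMSO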
* = called active by the depositor; ? = inconclusive; nt = not tested or not shown.

SMILES	Shn3 3UTR inh	LMP1 NFkB inh	PAX8 reporter	aSyn UTR inh	FN deposit inh	EWS-Fli inh
CC(=O)C1=C(C)NC(SCC(=O)c2ccc(Cl)c(Cl)c2)=C(C#N)C1c1ccco1 (stereo unspecified)	3	5	nt	-6	nt	7
O=C1c2ccccc2C(=O)C1c1nccc2ccccc12	0	23	nt	99*	nt	nt
C[C@H]1CN([C@@H](C)CO)C(=O)c2cc(NC(=O)Nc3ccc(F)cc3)ccc2O[C@@H]1CN(C)C(=O)Nc1ccc(F)cc1	nt	nt	nt	nt	nt	-3
CCC(=O)Nc1nc2ccccc2n1Cc1ccccc1Cl	-18	6	21	72*	2	31
C[C@H](CO)N1C[C@H](C)[C@@H](CN(C)S(=O)(=O)c2ccc(F)cc2)Oc2cc(C#Cc3ccc(F)cc3)ccc2S1(=O)=O	nt	nt	nt	nt	-4	19
CCOC(=O)/C(=C/c1ccc(N2CCC(c3ccccc3)=N2)cc1)C(C)=O	-51	94*	nt	-2	nt	nt
O=C(NCC(c1cccs1)N1CCOCC1)c1cc(F)cc(F)c1 (stereo unspecified)	20	12	13	nt	-1	53*
Cn1nc(-c2ccc(Cl)cc2)nc2c(=O)n(C)c(=O)nc1-2	118*	nt	nt	110*	12	nt
COc1ccc(S(=O)(=O)NCc2ccccn2)cc1NC(=O)c1ccc(Cl)cc1	16	-13	29	-33	6	8
CO[C@@H]1CN(C)C(=O)c2ccc(NC(=O)C3CCOCC3)cc2OC[C@@H](C)N(C(=O)C2CCOCC2)C[C@H]1C	nt	nt	nt	nt	-3	-7
COc1ccccc1CNc1nc(NCc2ccccc2OC)c2sccc2n1	87*	nt	3	nt	12	3
Cc1ccc(C)c(N2CCN(c3ncccc3[N+](=O)[O-])CC2)c1	24	11	62*	38	-1	0
CO[C@@H]1CN(C)C(=O)c2ccc(NC(=O)c3cc(C)on3)cc2OC[C@H](C)N(CC2CC2)C[C@@H]1C	nt	nt	-4	nt	-6	-5
COc1ccc2c3c(n(C)c2c1)[C@H](CO)N(C(=O)Nc1ccc(F)cc1)CC31CCN(S(=O)(=O)c2cccc(C)c2)CC1	nt	nt	89*	nt	3	-6
O=C(Nc1ccc2c(c1)OCO2)C1Cc2c(-c3ccc4c(c3)OCO4)ccnc2O1 (stereo unspecified)	-11	nt	30	nt	24	53*
O=C(CCN1C(=O)S/C(=C\c2ccccc2)C1=O)N1CCCCC1	-40	-11	-41	-10	-5	-42
CCCN(C)C[C@@H]1OCCCC[C@H](C)Oc2ccc(NC(=O)Nc3ccc(C(F)(F)F)cc3)cc2C(=O)N([C@@H](C)CO)C[C@@H]1C	nt	nt	50	nt	nt	3
C[C@@H]1CN([C@@H](C)CO)C(=O)c2ccccc2-c2ccccc2CO[C@@H]1CN(C)S(=O)(=O)c1cn(C)cn1	nt	nt	nt	nt	14	nt
COc1cccc(C(=O)N/N=C(/c2ccccc2)c2ccccn2)c1	79	40	65*	73*	3	nt
COc1ccc(-c2csc(NC(=O)c3ccc(S(=O)(=O)N4CCc5ccccc5C4)cc3)n2)cc1	54	17	11	-23	-1	19
CCn1c(COc2ccc(C)cc2)nnc1SCC(=O)Nc1ccc(S(N)(=O)=O)cc1	7	2	nt	3	nt	nt
COc1ccc(NC(=O)Nc2ccc3c(c2)C(=O)N([C@@H](C)CO)C[C@@H](C)[C@@H](CN(C)C(=O)CCCN(C)C)OCCCC[C@H](C)O3)cc1	nt	nt	nt	nt	nt	-17
O=[N+]([O-])c1cc([N+](=O)[O-])c2cc3ccccc3nc2c1	71	-8	27	-176	3	72*
C[C@@H]1CN([C@H](C)CO)C(=O)c2cc(NC(=O)Nc3cccc4ccccc34)ccc2O[C@@H](C)CCCCO[C@H]1CN(C)S(=O)(=O)c1ccccc1	nt	nt	10	nt	9	10
COc1ccc(Nc2ccc3c(c2)=NC2(CCCCC2)[N+]=3[O-])cc1	-17	?	75*	-87	5	nt
SMILES	Shn3 3UTR inh	LMP1 NFkB inh	PAX8 reporter	aSyn UTR inh	FN deposit inh	EWS-Fli inh
C=CC[C@@]12N=C(c3ccc(OCCCO)cc3)O[C@@H]1c1ccccc1CN(CCS(=O)(=O)c1ccccc1)C2=O	nt	nt	77*	nt	nt	5
Cc1ccccc1S(=O)(=O)N1CC[C@@H]2[C@@H](CO)Nc3ccc(-c4ccccc4F)cc3[C@@H]21	nt	nt	-4	nt	-9	5
Cc1cc(Cl)n2c(nc3ccccc32)c1C#N	80	0	55	89*	-1	24
O=C(O)CSC1c2ccccc2C(=O)N1Cc1ccccc1 (stereo unspecified)	-5	2	nt	-5	nt	nt
C[C@H]1CN([C@@H](C)CO)C(=O)c2cccc(NS(=O)(=O)c3cccs3)c2O[C@H]1CN(C)CC1CCCCC1	nt	nt	-10	nt	-2	-11
O=C(c1ccc(CS(=O)c2ccccc2Cl)o1)N1CCOCC1 (stereo unspecified)	-5	-3	-20	13	-7	2
COc1ccc(C[C@@H]2CCn3cc(nn3)COC[C@@H](C(C)C)NC2=O)cc1	nt	nt	-30	nt	-7	-4
CNc1nc(N/N=C/c2cc3c(cc2[N+](=O)[O-])OCO3)nc(Nc2ccccc2)n1	5	-9	60	74*	4	41
COc1ccc(C2SCCN2C(=O)c2ccc([N+](=O)[O-])cc2)cc1 (stereo unspecified)	2	42*	-6	-24	7	8
NC(=O)CC(NC(=O)Cc1cccc2ccccc12)c1ccc(NCc2ccc(F)cc2)c([N+](=O)[O-])c1 (stereo unspecified)	30	52*	0	22	8	4
C[C@@H]1CCCCO[C@H](CN(C)Cc2ccc3c(c2)OCO3)[C@H](C)CN([C@H](C)CO)C(=O)c2cc(NC(=O)Nc3ccc(C(F)(F)F)cc3)ccc2O1	nt	nt	-22	nt	-7	9
CC(C)(C)c1ccc(C2CC2C(=O)N/N=C\c2ccc[nH]2)cc1 (stereo unspecified)	95*	-64	53	44	-2	62*
Cc1ccc(/C=C2\SC(=S)N(CCCC(=O)Nc3ccccc3C(=O)O)C2=O)cc1	25	13	12	68*	nt	35
C[C@@H]1CN([C@@H](C)CO)C(=O)Cc2cc(NC(=O)CCCCCC(=O)Nc3ccccc3N)ccc2O[C@@H]1CN(C)Cc1ccccc1	nt	nt	1	nt	nt	37
COc1cccc(-c2cn(CC[C@H]3CC[C@H](NC(=O)CN(C)C)[C@@H](CO)O3)nn2)c1	nt	nt	1	nt	3	-7
C[C@H]1CN([C@@H](C)CO)C(=O)c2cccc(NS(=O)(=O)c3cn(C)cn3)c2O[C@@H]1CN(C)C(=O)Nc1ccc2c(c1)OCO2	nt	nt	nt	nt	nt	-8
COC(=O)/C(=C\c1ccc(O)cc1)c1nc2ccccc2[nH]1	-63	1	-37	-186	8	-26
COCC(=O)Nc1ccc2c(c1)[C@@H]1C[C@H](CC(=O)NC3CCCCC3)O[C@@H](CO)[C@@H]1O2	nt	nt	-4	nt	1	-6
